Source: ChEMBL document CHEMBL1240328, “Selective compounds define Hsp90 as a major inhibitor of apoptosis in small-cell lung cancer” (Nat Chem Biol, 2007)
One block for each compound: values may come before it. Calls of active or inactive are those of the source.

How the values were obtained:
[1] = target: RAC-alpha serine/threonine-protein kinase (Homo sapiens) (UniProt P31749); conditions: NCI-H526, 50 uM
[2] = target: Heat shock protein HSP 90-beta (Homo sapiens) (UniProt P08238); experiment: Binding affinity to HSP90 in human NCI-H510 cells after 24 hrs by fluorescence polarization assay; format: cell-based
Heat shock protein HSP 90-beta (Homo sapiens), sequence (P08238 whole entry): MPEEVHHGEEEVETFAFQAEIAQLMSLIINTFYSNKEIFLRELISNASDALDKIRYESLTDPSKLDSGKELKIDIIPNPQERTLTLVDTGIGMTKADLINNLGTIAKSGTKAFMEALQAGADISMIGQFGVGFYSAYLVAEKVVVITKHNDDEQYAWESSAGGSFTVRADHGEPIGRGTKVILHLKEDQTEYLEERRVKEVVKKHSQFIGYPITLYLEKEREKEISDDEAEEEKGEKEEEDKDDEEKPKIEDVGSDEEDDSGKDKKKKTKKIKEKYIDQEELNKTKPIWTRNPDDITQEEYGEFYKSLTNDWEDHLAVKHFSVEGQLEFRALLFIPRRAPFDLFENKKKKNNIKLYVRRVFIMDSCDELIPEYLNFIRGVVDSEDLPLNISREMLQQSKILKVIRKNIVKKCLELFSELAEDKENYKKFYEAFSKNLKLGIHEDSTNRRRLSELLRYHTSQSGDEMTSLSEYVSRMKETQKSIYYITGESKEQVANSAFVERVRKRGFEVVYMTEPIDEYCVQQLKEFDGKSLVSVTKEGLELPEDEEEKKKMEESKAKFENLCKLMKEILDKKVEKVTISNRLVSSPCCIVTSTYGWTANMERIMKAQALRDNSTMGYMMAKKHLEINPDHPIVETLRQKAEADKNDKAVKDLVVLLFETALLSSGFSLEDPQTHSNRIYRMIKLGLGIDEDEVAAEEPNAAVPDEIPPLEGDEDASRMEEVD

[3] = target: Heat shock protein HSP 90-beta (Homo sapiens) (UniProt P08238); experiment: Binding affinity to HSP90 in human NCI-H526 cells after 24 hrs by fluorescence polarization assay; format: cell-based
[4] = target: Heat shock protein HSP 90-beta (Homo sapiens) (UniProt P08238); experiment: Inhibition of HSP90-mediated antiapoptotic activity in human NCI-H510 cells assessed as increase in apoptotic cell population at 0.2 to 1 uM after 96 hrs by FACS analysis relative to control; format: cell-based
[5] = target: Heat shock protein HSP 90-beta (Homo sapiens) (UniProt P08238); experiment: Inhibition of HSP90-mediated antiapoptotic activity in human NCI-H69 cells assessed as increase in apoptotic cell population at 0.2 to 1 uM after 72 hrs by FACS analysis relative to control; format: cell-based
[6] = target: Heat shock protein HSP 90-beta (Homo sapiens) (UniProt P08238); experiment: Binding affinity to HSP90 in human NCI-N417 cells after 24 hrs by fluorescence polarization assay; format: cell-based; conditions: NCI-H417
[7] = target: Heat shock protein HSP 90-beta (Homo sapiens) (UniProt P08238); experiment: Inhibition of HSP90 in chemo-resistant human H69AR cells at 100 uM after 24 hrs by fluorescence polarization assay; format: cell-based
How it was run: (§1)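 Competitive fluorescence polarization in lysates of H69AR, SKI-AC3 and WBA cells, prepared in HFB buffer pH 7.3 and normalized to Hsp90. Tracer was 3 nM Cy3B-geldanamycin, with incubation for 24 h at 4 °C. EC50 was defined as 50% tracer displacement.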

[8] = target: Heat shock protein HSP 90-beta (Homo sapiens) (UniProt P08238); experiment: Inhibition of HSP90-mediated proliferation of human SKBR3cells after 72 hrs by sulforhodamine B assay
[9] = target: Heat shock protein HSP 90-beta (Homo sapiens) (UniProt P08238); experiment: Inhibition of HSP90-mediated proliferation of human NCI-H69 cells at 1 to 3 uM after 72 to 96 hrs by sulforhodamine B assay; format: cell-based
[10] = target: Heat shock protein HSP 90-beta (Homo sapiens) (UniProt P08238); experiment: Binding affinity to HSP90 in human SKBR3 cells after 24 hrs by fluorescence polarization assay; conditions: SK-BR-3
[11] = target: Heat shock protein HSP 90-beta (Homo sapiens) (UniProt P08238); experiment: Inhibition of HSP90-mediated antiapoptotic activity in human H69AR cells assessed as induction of cell growth arrest at 10 after 96 hrs by propidium iodide staining-based flow cytometry
[12] = target: Heat shock protein HSP 90-beta (Homo sapiens) (UniProt P08238); experiment: Inhibition of HSP90-mediated proliferation of human NCI-H526 cells at 1 to 3 uM after 72 to 96 hrs by sulforhodamine B assay; format: cell-based
[13] = target: Heat shock protein HSP 90-beta (Homo sapiens) (UniProt P08238); experiment: Inhibition of HSP90 in chemo-resistant human SKI-AC3 cells at 100 uM after 24 hrs by fluorescence polarization assay; format: cell-based
How it was run: as §1

[14] = target: Heat shock protein HSP 90-beta (Homo sapiens) (UniProt P08238); experiment: Inhibition of HSP90-mediated antiapoptotic activity in human NCI-N417 cells assessed as increase in apoptotic cell population at 0.2 to 1 uM after 96 hrs by FACS analysis relative to control; format: cell-based
[15] = target: Heat shock protein HSP 90-beta (Homo sapiens) (UniProt P08238); experiment: Binding affinity to HSP90 in human NCI-H187 cells after 24 hrs by fluorescence polarization assay
[16] = target: Heat shock protein HSP 90-beta (Homo sapiens) (UniProt P08238); experiment: Inhibition of HSP90-mediated proliferation of human NCI-H146 cells at 1 to 3 uM after 72 to 96 hrs by sulforhodamine B assay; format: cell-based
[17] = target: Heat shock protein HSP 90-beta (Homo sapiens) (UniProt P08238); experiment: Binding affinity to HSP90 in human NCI-H69 cells after 24 hrs by fluorescence polarization assay
[18] = target: Heat shock protein HSP 90-beta (Homo sapiens) (UniProt P08238); experiment: Inhibition of HSP90-mediated proliferation of human NCI-H209 cells at 1 to 3 uM after 72 to 96 hrs by sulforhodamine B assay; format: cell-based
[19] = target: Heat shock protein HSP 90-beta (Homo sapiens) (UniProt P08238); experiment: Inhibition of HSP90-mediated proliferation of human NCI-N417 cells at 1 to 3 uM after 72 to 96 hrs by sulforhodamine B assay; format: cell-based; conditions: NCI-H417
[20] = target: Heat shock protein HSP 90-beta (Homo sapiens) (UniProt P08238); experiment: Binding affinity to HSP90 in human NCI-H146 cells after 24 hrs by fluorescence polarization assay; format: cell-based
[21] = target: Heat shock protein HSP 90-beta (Homo sapiens) (UniProt P08238); experiment: Inhibition of HSP90-mediated proliferation of human NCI-H187 cells at 1 to 3 uM after 72 to 96 hrs by sulforhodamine B assay; format: cell-based
[22] = target: Heat shock protein HSP 90-beta (Homo sapiens) (UniProt P08238); experiment: Binding affinity to HSP90 in human NCI-H209 cells after 24 hrs by fluorescence polarization assay; format: cell-based
[23] = target: Heat shock protein HSP 90-beta (Homo sapiens) (UniProt P08238); experiment: Inhibition of HSP90-mediated proliferation of human NCI-H510 cells at 1 to 3 uM after 72 to 96 hrs by sulforhodamine B assay; format: cell-based
[24] = target: Heat shock protein HSP 90-beta (Homo sapiens) (UniProt P08238); experiment: Inhibition of HSP90-mediated antiapoptotic activity in human NCI-H209 cells assessed as increase in apoptotic cell population at 0.2 to 1 uM after 96 hrs by FACS analysis relative to control; format: cell-based
[25] = target: Heat shock protein HSP 90-beta (Homo sapiens) (UniProt P08238); experiment: Inhibition of HSP90 in chemo-resistant human WBA cells at 100 uM after 24 hrs by fluorescence polarization assay; format: cell-based
How it was run: as §1

[26] = target: Heat shock protein HSP 90-beta (Homo sapiens) (UniProt P08238); experiment: Inhibition of HSP90-mediated antiapoptotic activity in human NCI-H526 cells assessed as increase in apoptotic cell population at 0.2 to 1 uM after 72 hrs by FACS analysis relative to control; format: cell-based
[27] = target: Heat shock protein HSP 90-beta (Homo sapiens) (UniProt P08238); experiment: Inhibition of HSP90-mediated antiapoptotic activity in human WBA cells assessed as induction of cell growth arrest at 10 after 96 hrs by propidium iodide staining-based flow cytometry
[28] = target: Heat shock protein HSP 90-beta (Homo sapiens) (UniProt P08238); experiment: Inhibition of HSP90-mediated antiapoptotic activity in human NCI-H187 cells assessed as increase in apoptotic cell population at 0.2 to 1 uM after 72 hrs by FACS analysis relative to control; format: cell-based
[29] = target: Heat shock protein HSP 90-beta (Homo sapiens) (UniProt P08238); experiment: Inhibition of HSP90-mediated antiapoptotic activity in human SKI-AC3 cells assessed as induction of cell growth arrest at 10 after 96 hrs by propidium iodide staining-based flow cytometry
[30] = target: Heat shock protein HSP 90-beta (Homo sapiens) (UniProt P08238); experiment: Inhibition of HSP90-mediated antiapoptotic activity in human NCI-H146 cells assessed as increase in apoptotic cell population at 0.2 to 1 uM after 96 hrs by FACS analysis relative to control; format: cell-based

RAC-alpha serine/threonine-protein kinase (Homo sapiens), sequence (P31749 whole entry): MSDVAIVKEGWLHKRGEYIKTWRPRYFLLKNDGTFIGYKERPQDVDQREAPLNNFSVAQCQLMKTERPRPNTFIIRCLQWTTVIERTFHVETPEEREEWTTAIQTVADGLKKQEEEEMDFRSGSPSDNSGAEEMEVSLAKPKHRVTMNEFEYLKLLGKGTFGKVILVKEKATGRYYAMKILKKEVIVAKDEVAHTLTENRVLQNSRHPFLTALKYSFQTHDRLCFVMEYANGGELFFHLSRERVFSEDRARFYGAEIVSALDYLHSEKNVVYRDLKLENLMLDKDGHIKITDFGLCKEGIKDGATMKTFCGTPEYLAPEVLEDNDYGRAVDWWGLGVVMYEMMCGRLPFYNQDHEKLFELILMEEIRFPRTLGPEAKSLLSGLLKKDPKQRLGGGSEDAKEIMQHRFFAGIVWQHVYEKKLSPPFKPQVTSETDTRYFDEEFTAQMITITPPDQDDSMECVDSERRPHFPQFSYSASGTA

Compound: O=c1[nH]c2ccccc2n1C1CCN(Cc2ccc(-c3nc4cc5[nH]cnc5cc4nc3-c3ccccc3)cc2)CC1
- inhibition [1]: Active

- Activity [2]: Active
- Activity [3]: Active
- fold change (FC) [4]: 2
- fold change (FC) [5]: 2
- Activity [6]: Active
- inhibition [7]: Active
- inhibition [8]: Active
- inhibition [9]: 50%
- Activity [10]: Active
- Activity [11]: Active
- inhibition [12]: 50%
- inhibition [13]: Active
- fold change (FC) [14]: 2
- Activity [15]: Active
- inhibition [16]: 50%
- Activity [17]: Active
- inhibition [18]: 50%
- inhibition [19]: 50%
- Activity [20]: Active
- inhibition [21]: 50%
- Activity [22]: Active
- inhibition [23]: 50%
- fold change (FC) [24]: 2
- inhibition [25]: Active
- fold change (FC) [26]: 2
- Activity [27]: Active
- fold change (FC) [28]: 2
- Activity [29]: Active
- fold change (FC) [30]: 2
Compound: C#CCCCn1c(Sc2cc3c(cc2Br)OCO3)nc2c(N)ncnc21

- inhibition [8]: Active
- Activity [10]: Active
Compound: CC(C)NCCCn1c(Cc2cc3c(cc2I)OCO3)nc2c(N)nc(F)nc21
